Rows were chosen to be rich in hits. Some 1.5% of all compounds tested hit in one or more screens of this group.
APJ ag – agonists of human apelin receptor APJ, primary screen, CHO-K1 cells, PathHunter beta-arrestin, luminescence | P35414 | 0% DMSO wells, 100% apelin | activation, % at 20 µM | 330,000 tested, 0.11% active;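 active means activation more than six SD over the plate average, tested at 20 µM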
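Material: CHO-K1 APJ beta-arrestin complementation cell line; Input: cell density 1000 per well; Incubation: compound stimulation 90 min at 25 °C, detection 60 min; Signal: luminescence from split beta-galactosidase complementation, Galacton Star/Emerald II substrate; Controls: DMSO-only wells as negative, 10 nM Apelin-13 as positive control.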
CCR6 antagonist – CCR6 receptor antagonists, primary screen, cell-based, CHO-K1, luminescence, beta-arrestin, uHTS; 340,000 tested, 0.49% active; CHO-K1 CCR6 PathHunter beta-arrestin, CCL20-stimulated; inhibition, % at 20 µM;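 active means compounds whose inhibition of the agonist-driven luminescence signal at 20 µM reaches about 50%, limit read from the data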;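 further: cells stimulated with CCL20 at 14 nM final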
APJ antagonist – antagonists of human apelin receptor APJ, primary screen, CHO-K1 cells, beta-arrestin complementation, luminescence; inhibition, % at 20 µM; P35414; AID 2521, 2010; 330,000 tested, 0.32% active;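 active means inhibition above about 40% at 20 µM, limit read from the data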;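 further: cells challenged with 10 nM apelin-13 agonist together with compound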
HTR2A ag – mouse Htr2a agonists via beta-arrestin recruitment, primary screen, cell-based, luminescence | 360,000 tested, 0.66% active | activation, % at 7.6 µM | 5-hydroxytryptamine receptor 2A (Mus musculus), P35363 | CHO-K1 mHTR2A beta-arrestin complementation; percent of 30 µM serotonin response;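 active means activation above a run cutoff, the mean activation of all tested compounds plus 3 SD, cut at about 14% in these data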
CXCR6 inh – CXCR6 receptor inhibitors, primary screen, cell-based, beta-arrestin, luminescence, CHO-K1 PathHunter, 1536-well | C-X-C chemokine receptor type 6 (Homo sapiens), O00574 | 360,000 tested, 0.36% active | AID 602244, 2012 | inhibition, % at 20 µM; in the data active means inhibition above about 34%, passing the limit was not always enough;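 further: antagonist mode with CXCL16 agonist at 10 nM final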
NTR1 ag – agonists of human NTR1, primary screen, imaging, U2OS cells, beta-arrestin-GFP, high content; Neurotensin receptor type 1 (Homo sapiens), P30989; NTR1-U2OS beta-arrestin-GFP spot imaging, agonist mode; activation, % at 20 µM; 330,000 tested, 0.17% active;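 active means activation at or above 40% of the spot to cytoplasm intensity ratio, with at least 20 cells analyzed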
Target sequence (P30989 whole entry, looked up): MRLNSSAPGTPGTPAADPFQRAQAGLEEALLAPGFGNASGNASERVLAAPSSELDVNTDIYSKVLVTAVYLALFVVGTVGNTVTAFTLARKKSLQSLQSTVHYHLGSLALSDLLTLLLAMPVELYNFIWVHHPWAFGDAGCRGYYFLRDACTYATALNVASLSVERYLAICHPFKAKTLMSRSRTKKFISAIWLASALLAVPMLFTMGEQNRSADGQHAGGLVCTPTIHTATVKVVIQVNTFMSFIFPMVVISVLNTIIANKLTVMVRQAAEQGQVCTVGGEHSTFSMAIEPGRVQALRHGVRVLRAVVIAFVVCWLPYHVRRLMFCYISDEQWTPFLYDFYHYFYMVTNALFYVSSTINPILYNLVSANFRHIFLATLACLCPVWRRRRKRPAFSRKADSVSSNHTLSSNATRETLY
APJ ag conf – agonists of human apelin receptor APJ, confirmation, cell-based, single concentration, CHO-K1, beta-arrestin, luminescence. shares compounds with APJ ag. CHO-K1 APJ PathHunter beta-arrestin. activation, % at 20 µM. 310 tested, 10% active;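 active means activation above 40%, taking the highest of four retests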
Numbers stand for hits; . = inactive; / = no result given.

SMILES	APJ ag	CCR6 antagonist	APJ antagonist	HTR2A ag	CXCR6 inh	NTR1 ag	others
CCOC(=O)/C=C/C(=O)Nc1cccc([N+](=O)[O-])c1	.	/	.	.	85	.
Cc1ccccc1CN1CCN(CC(=O)NCc2ccccc2)CC1	.	.	.	.	.	.
O=C(CSc1cnc2ccccc2n1)NC1CCCC1	.	.	.	.	.	.
N/C(=N\OC(=O)c1ccc(F)cc1)c1cccc([N+](=O)[O-])c1	.	.	.	.	.	.
CC(=O)c1ccc(OCCCC(=O)OCC(=O)N2CCN(S(=O)(=O)c3ccc(C)cc3C)CC2)cc1	/	.	/	.	.	/
COc1cccc(C(=O)Nc2cc(OC)ccc2NC(=O)c2ccco2)c1	.	.	.	.	.	.
O=C(/C=C/c1ccc(O)c(O)c1)c1ccccc1O	.	52	43	.	.	.
COc1ccc(CC(=O)Nc2cccc(-c3nnc(-c4ccc(C)cc4)o3)c2)cc1OC	28.2	.	.	.	.	.	APJ ag conf=.
Cc1ccc(-c2nnc(Nc3ccccc3)c3ccccc23)cc1S(=O)(=O)NCC1CCCO1 (centres undefined)	.	.	.	.	.	.
CCCCCCN1C=CC=C/C1=C/C=C(C#N)C#N	.	.	.	.	.	.
Cc1cnc(C2OCCO2)c2cccc(N)c12	/	/	/	.	.	/
CCC1(c2ccccc2)NC(=O)N(CC(=O)N(C)Cc2c(F)cccc2Cl)C1=O (centres undefined)	.	.	.	.	.	.
NC(N)=N/N=C(\N=Nc1ccccc1)c1ccc(Cl)cc1	/	63	/	.	.	/
Nc1nc(NCc2ccccc2)nc(Nc2cccc(F)c2)c1[N+](=O)[O-]	.	.	.	.	.	.
CN1C/C(=C/c2ccncc2)C(=O)/C(=C/c2ccncc2)C1	.	.	.	.	.	.
COc1ccc(C(=O)CC(=O)C(=O)Nc2ccc(Cl)cc2)cc1	/	53.4	/	.	.	/
CN1C(=CC=C2C=C(I)C(=O)C(I)=C2)C(C)(C)c2ccccc21	/	73.0	/	.	44.9	/
O=C(NC(=S)Nc1ccccc1)c1cc(-c2ccccc2)nc2ccccc12	.	55	.	.	.	.
N#C/C(=C/c1ccc(F)cc1)S(=O)(=O)c1ccccc1	.	.	.	.	.	.
COc1ccc([N+](=O)[O-])c(S(=O)(=O)c2ccc(Cl)cc2)n1	.	75	.	.	68	.
CCOC(=O)N1CCN(C(=O)c2cccn3c(=O)c4cc(Cl)ccc4nc23)CC1	.	.	.	.	.	.
COc1ccccc1NC(=O)c1cc2c(=O)n(C)c3ccccc3c2n1C	.	.	.	.	.	.
N/C(=N\OC(=O)c1cc(Br)ccc1Cl)c1cccnc1	11	.	.	.	.	.	APJ ag conf=.
O=[N+]([O-])c1cccnc1S(=O)(=O)c1ccccc1	.	.	.	.	.	.
COc1ccccc1N1C(=O)CC(Sc2n[nH]c(-c3cccc(C)c3)n2)C1=O (centres undefined)	.	75	.	.	.	.
SMILES	APJ ag	CCR6 antagonist	APJ antagonist	HTR2A ag	CXCR6 inh	NTR1 ag	others
COc1cc(/C=C2/C(=O)c3cccc([N+](=O)[O-])c3C2=O)c(Br)cc1O	/	97	/	.	86	/
Cc1cc(C)n2nc3nc(N4CCCCC4)nc(-c4ccco4)c3c2n1	73.2	.	.	.	.	.	APJ ag conf=40.7
COC(=O)CCC(=O)N1CCC(Oc2cccc(C(=O)NCc3ccccn3)c2)CC1	/	/	/	.	.	/
NC(N)=N/N=C/c1cc([N+](=O)[O-])ccc1O	.	.	.	.	.	.
COc1cc(/C=N/NC(=O)C(Cc2c[nH]c3ccccc23)NC(=O)OCC(C)C)cc([N+](=O)[O-])c1O (centres undefined)	.	.	44	.	.	.
CN(C)c1ccc(/C=C2\C(=N)N3N=C(CC(=O)N4CCCCC4)SC3=NC2=O)cc1	.	.	.	.	.	.
c1ccc(CNc2nc(NCc3ccccc3)c3ccccc3n2)cc1	28.2	.	.	.	.	.	APJ ag conf=.
CC(C)(C=O)C1=CC(=O)c2ccccc2C1=O	/	103.3	/	.	99.9	/
Cc1ccc(N/C(N)=N/c2nc(C)cc(N3CCCCC3)n2)c(C)c1	28	.	.	.	.	.
C=CC(=O)N1C/C(=C/c2ccc(Cl)cc2)C(=O)/C(=C\c2ccc(Cl)cc2)C1	/	62	/	.	50	/
CCCC1CC(C(=O)NC(C(C)Cl)C2OC(SC)C(O)C(O)C2O)N(C)C1 (centres undefined)	.	.	.	.	.	.
C#CCOCCOCCOCCNc1nc(N2CCN(C(=O)CCCCCCCCCCNC(=O)[C@H]([C@@H](C)CC)n3cc(CCCCN=C(N)N)nn3)CC2)nc(N2CCN(C(=O)CCCCCCCCCCNC(=O)[C@H](CCCCN)n3cc(C)nn3)CC2)n1	82.6	.	40.2	/	/	.	APJ ag conf=.
COc1ccc(-c2cn3cccnc3n2)cc1NC(=O)C(C)Oc1ccccc1 (centres undefined)	.	.	.	.	.	.
CCCCCCn1cc(CN2CC(N3CCSCC3)CS2(=O)=O)nn1 (centres undefined)	/	/	/	.	.	/
N/C(=N/OC(=O)c1cccc([N+](=O)[O-])c1)c1cccc([N+](=O)[O-])c1	25.9	.	.	.	.	.	APJ ag conf=.
CC(=NNC(=S)N1CCCCC1)c1ccccn1	/	/	/	.	.	/
CCOC(=O)CSc1nc2ccc(Nc3nc(N4CCOCC4)nc(N4CCOCC4)n3)cc2s1	18.7	.	.	.	.	.	APJ ag conf=.
O=C(CNC(=O)c1ccco1)OCC(=O)c1ccc([N+](=O)[O-])cc1	.	.	.	.	.	.
O=C(COC(=O)c1ccc2ncsc2c1)Nc1cc([N+](=O)[O-])ccc1Cl	.	.	.	.	.	.
CN(C)c1ccc(N=Nc2ccc(C(=O)O)cc2)cc1	.	.	.	.	.	.
CCn1c(SCC(=O)NCC2CCCO2)nnc1-c1ccc(S(=O)(=O)N2CCN(C)CC2)cc1 (centres undefined)	.	.	.	.	.	.
COC(=O)C1=C(CN2CCc3ccccc32)NC(=O)NC1c1cc(C)ccc1C (centres undefined)	39.4	.	.	.	.	.	APJ ag conf=.
O=[N+]([O-])c1cccc(N=Cc2sc3ccccc3c2O)c1	.	/	.	/	/	.
O=C(CSc1nnc2c(n1)[nH]c1ccccc12)NCc1ccccc1F	.	.	.	15	.	.
